In the library only some 1.8% were active in any assay of this set; here they are far more common.
C8 TRAIL sens = caspase-8 TRAIL sensitization; NB7+C8 cells + TRAIL, ATPlite viability luminescence; inhibition (viability loss, TRAIL sensitization), % at 10 µM; 360,000 compounds, 1% hits; AID 624354;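 active = compounds causing at least 50% loss of cell viability in the single-dose screen, relative to plate controls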
PPC-1+TRAIL kill = kills PPC-1 cancer cells in the presence of TRAIL; PPC-1 cells + TRAIL, ATPLite viability luminescence; cell killing (% activity), % at 4 µM or 5 µM; 220,000 compounds, 0.41% hits;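 active = cell killing above 50% in the first pass at 4 µM, then a duplicate retest at 5 µM averaging 50% or more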;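 also: plate controls were cells with TRAIL plus DMSO for no effect and medium-only wells lacking cells for full effect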
STAT3 activator = activators of IL-6 induced STAT3 signaling | activation (% of control), % at 5.6 µM | U3A cells, IL-6 STAT3-luciferase reporter, luminescence; 100% = signal with IL-6 EC80 alone | 190,000 compounds, 0.91% hits;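 active = activation above the screen-wide mean of compound activation plus 3 SD, cut at about 130% in these data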;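 also: 0% = background luminescence of wells with medium and substrate only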
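Material: STAT3-luciferase reporter U3A cells; Probe or stimulus: IL-6 (33 ng/mL); Incubation: compound pre-incubation 1 h before IL-6, then 6 h stimulation at 37 °C; Technique: luminescence from STAT3-driven luciferase reporter; Evaluation: % activation versus median of IL-6-stimulated wells; Controls: IL-6-only high control.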
STAT1 inh = inhibitors of IFN-gamma induced STAT1 signaling; NIH 3T3 STAT1-luciferase reporter, luminescence; inhibition, % at 5.5 µM; 200,000 compounds, 0.35% hits;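 active = inhibition above a set limit, the mean inhibition across all tested compounds plus 3 SD, cut at about 34% in these data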;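 also: 0% = IFN-gamma with DMSO and 100% = IFN-gamma with 300 µM nifuroxazide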
STAT3 inh = inhibitors of IL-6 induced STAT3 signaling; U3A cells, IL-6 STAT3-luciferase reporter, luminescence; host cell line lacks STAT1; inhibition, % at 5.5 µM; 190,000 compounds, 0.89% hits; AID 862;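 active = inhibition above the mean inhibition across all screened compounds plus 3 SD, cut at about 44% in these data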;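 also: 0% = DMSO only wells and 100% = 100 µM nifuroxazide control wells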
Numbers without * were called inactive; · = no result given; ! = a repeat was not active.

SMILES	C8 TRAIL sens	PPC-1+TRAIL kill	STAT3 activator	STAT1 inh	STAT3 inh
c1ccc(-c2noc(-c3ccc4ccccc4c3)n2)nc1	87*	24	9	88*	113*
CCOC(=O)N/N=C/c1c(C)nn(-c2ccccc2Cl)c1Cl	31	22	107	-27	-14
O=C(NNC(=O)c1ccc(S(=O)(=O)N2CCCCC2)cc1)c1ccc(F)cc1	-9	·	·	·	·
COc1cc(F)ccc1-c1csc(C(O)(c2ccccc2)C(F)(F)F)n1 (stereo not given)	10	·	·	·	·
CC(=O)c1sc2c(c1OC(=O)c1ccc(Cl)cc1)c(=O)n(-c1ccccc1)c(=S)n2-c1ccccc1	10	·	·	·	·
NS(=O)(=O)c1cc(C(=O)OCC(=O)Nc2ccc3c(c2)OCO3)ccc1Cl	-6	·	·	·	·
CCOC(=O)C1CCN(CC(=O)Nc2c(C(=O)OC)[nH]c3ccccc23)CC1	·	-20	90	10	20
O=C(/C=C/[C@H]1O[C@@H](n2cnc3c(NC(=O)c4ccccc4)ncnc32)[C@H](O)[C@@H]1O)NCC1CCCO1 (stereo not given in full)	54*	·	·	·	·
CCCCCCCCCCCCCCCC[n+]1ccc(/C=N/O)cc1	18	70*	99	14	3
O=C1/C(=C\c2ccncc2)CCc2ccccc21	20	·	·	·	·
Cc1nc(C(=O)N2CCc3c([nH]c4ccccc34)C2c2cc(F)ccc2F)cs1 (stereo not given)	2	14	134*	-1	-24
COC(=O)c1ccc2nc(-c3ccc(OC)c(OC)c3)c(Cc3cccc(F)c3)n2c1	-2	·	·	·	·
CCn1cc(C(=O)NCc2ccco2)c(=O)c2cc(S(=O)(=O)N3CC(C)CC(C)C3)ccc21 (stereo not given)	83*	55*	96	1	15
O=C(O)c1cc(-c2ccc(-c3ccc(F)cc3)o2)nc2ccccc12	59*	·	·	·	·
CCCC(=O)Nc1nc2ccc(OCC)cc2s1	21	0	101	-55	4
COc1ccc2nc(NC(=O)c3ccc([N+](=O)[O-])o3)sc2c1	54*	·	·	·	·
CCn1cnc2c(Nc3cc(F)cc(F)c3)nc(C#N)nc21	16	·	·	·	·
CCOC(=O)CS(=O)(=O)c1nc(-c2ccccc2)cc(C(F)(F)F)n1	-11	3	88	43*	18
Cc1ccnc(SCc2nc3ccccc3s2)n1	5	14	136*	-33	-32
COc1ccc(OC)c2sc(N(CCN(C)C)C(=O)/C=C/c3cccs3)nc12	93*	·	·	·	·
Cn1c(=O)c(/C=C/c2ccccc2)nc2ccccc21	30	6	146*	-38	-52
Cc1c(C(=O)Nc2ccccc2[N+](=O)[O-])csc1-c1ccccc1	66*	46	105	-73	-12
COc1ccccc1-c1cnc(C(O)c2ccc(C)cc2)[nH]1 (stereo not given)	-3	·	·	·	·
COC(/C=C/Nc1ccc(C)cc1)=C(C#N)C#N	0	-9	136*	0	-37
Cc1cc(OC(=O)c2ccccc2Cl)cc(=O)n1C	-21	-1	91	35*	16
SMILES	C8 TRAIL sens	PPC-1+TRAIL kill	STAT3 activator	STAT1 inh	STAT3 inh
O=C(COC(=O)c1ncc(Cl)c(Cl)c1Cl)Nc1ccccc1OC(F)F	-7	-14	134*	-2	-40
CC(Cl)C(=O)N1c2ccccc2CCc2ccccc21 (stereo not given)	5	·	·	·	·
Cc1cccn2c(=O)c3cc(C(=O)NCCc4ccccc4)c(=N)n(Cc4ccco4)c3nc12	60*	·	·	·	·
N/C(=N\OC(=O)C12CC3CC(CC(C3)C1)C2)c1cccnc1	9	5	102	-12	2
CCNC(=O)C1(C)CCN(C(=O)c2ccccc2OC(F)(F)F)C1 (stereo not given)	-16	·	·	·	·
CC[n+]1c(/C=C/c2c[nH]c3ccccc23)ccc2cc(C)ccc21	·	92*	51	58*	59*
Cn1c(=O)c2c(SCC(=O)Nc3ccccc3F)nc(C3CC3)nc2n(C)c1=O	50*	·	·	·	·
CCS(=O)(=O)n1nc(-c2ccccc2)cc1N	8	3	101	-7	3
CC(C)Cn1c(SCC(=O)O)nnc1-c1cccc(S(=O)(=O)N2CCOCC2)c1	-8	·	·	·	·
Nc1nc2ncc(CNc3ccc(C(=O)N[C@@H](CCC(=O)O)C(=O)O)cc3)nc2c(=O)[nH]1	7	·	·	·	·
CC(=O)Oc1ccccc1C(=O)C=Cc1cccc([N+](=O)[O-])c1	65*	·	·	·	·
CCCN1C(=O)/C(=C/c2ccc(C)s2)SC1=Nc1ccc(OC)cc1	-7	-19	112	1	-7
COc1cc(OC)cc(-c2nc3ccccc3c(=O)o2)c1	-4	3	101	0	2
COn1c(SCc2ccc(C)cc2C)nc2ccccc2c1=O	58*	-13	85	-4	22
CC[C@H]1CN2CCc3cc(OC)c(OC)cc3C2C[C@@H]1C[C@H]1NCCc2cc(OC)c(OC)cc21 (stereo not given in full)	56*	·	·	·	·
CC(C)C[C@@H](CN1CCCC1CN1C(=S)NC[C@@H]1Cc1ccc(O)cc1)N1C[C@H](Cc2ccc(O)cc2)N(CC2CCCCCC2)C1=S (stereo not given in full)	53*	·	·	·	·
CCc1ccc(NC(=O)c2nc(S(=O)(=O)Cc3ccccc3)ncc2Cl)cc1	96*	·	·	·	·
O=C(OCn1ncc(Cl)c(Cl)c1=O)c1ccccc1Cl	87*	23	81	-5	32
CCOc1ccc(NC(=O)Nc2cccnc2)cc1	58*	49	97	-8	14
COc1cc(OC)cc(-c2nc3cc(C)ccc3o2)c1	26	29	171*	-69	-80
Cn1cccc1/C=C1\Cc2ccccc2C1=O	16	-2	101	-44	1
CCOC(=O)N1CCN(C(=O)c2cc3c(s2)-c2ccccc2OC3)CC1	-9	-1	100	5	5
CCCCn1c(N)c(N(CC(C)C)C(=O)C2=COCCO2)c(=O)[nH]c1=O	7	·	·	·	·
O=C1CC(c2ccc3c(c2)OCCO3)Oc2ccc([N+](=O)[O-])cc21 (stereo not given)	64*	·	·	·	·
O=C1c2cccc(NCCNCCO)c2C(=O)c2cccc(NCCNCCO)c21	64*	·	·	·	·
SMILES	C8 TRAIL sens	PPC-1+TRAIL kill	STAT3 activator	STAT1 inh	STAT3 inh
COc1ccc(Nc2cc(C)nc3ncnn23)c(OC)c1	-2	18	109	-5	-1
Clc1ccc2nc(SCc3nnc(-c4ccccc4)o3)[nH]c2c1	-7	-11	93	9	9
O=C(CCl)N1c2ccccc2CCc2ccccc21	95*	·	·	·	·
CC(=O)c1ccc(OC2(C)CCN(Cc3cc4ccccc4[nH]3)C2)cc1 (stereo not given)	2	·	·	·	·
O=C(c1ccco1)N1CCN(C(=O)c2cc(-c3ccccn3)nc3ccc(Cl)cc23)CC1	5	12	135*	-1	-38
Cc1ccc(Cl)cc1N1CCN(C(=O)c2cc3c(=O)[nH]c4ccccc4c3n2C)CC1	48	50*	105	2	-2
Clc1ccc2nc(N3CCCCC3)[nH]c2c1	48	29	104	-39	-4

Assay outcomes as filed in PubChem.
